Screening results deposited in PubChem by Sanford-Burnham Center for Chemical Genomics.
SUMO1 PPI mod: modulators of human SUMO1-mediated protein-protein interactions | P63165 | SUMO1 binding to a labelled peptide, TR-FRET, 1 h | inhibition, % at 20 µM | 0.33% of 360,000 active | AID 602429; in the data active means inhibition above about 37%
Target sequence (P63165 whole entry, looked up): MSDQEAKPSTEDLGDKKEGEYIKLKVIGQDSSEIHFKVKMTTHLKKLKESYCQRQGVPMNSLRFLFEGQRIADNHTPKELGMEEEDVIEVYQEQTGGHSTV
Scp-1 inhibitor: blocks human Scp-1 phosphatase activity | Q9GZU7 | Recombinant Scp1, phosphopeptide, malachite green phosphate absorbance | inhibition, % at 20 µM | 0.88% of 340,000 active;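 active means inhibition above about 50% at 20 µM, limit read from the data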;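 further: plate controls were DMSO wells with enzyme for no effect and wells lacking enzyme for full effect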
Target sequence (Q9GZU7 76-261 limits assumed): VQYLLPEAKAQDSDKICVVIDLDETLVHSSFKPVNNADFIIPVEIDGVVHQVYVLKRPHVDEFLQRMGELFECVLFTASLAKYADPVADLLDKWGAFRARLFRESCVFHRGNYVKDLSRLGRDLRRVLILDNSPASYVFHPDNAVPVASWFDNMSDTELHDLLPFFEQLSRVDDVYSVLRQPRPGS
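Incubation: 45 min enzyme reaction at room temperature / System: truncated SCP-1 phosphatase (76-261aa) / Reagent: Phospho 17-mer peptide substrate / Buffer or medium: Acidic Tris acetate buffer with magnesium and detergent / Signal: absorbance at 630 nm / Doses: one concentration, 20 µM, with 1.0% DMSO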
STEP block: STEP (human) phosphatase inhibition. P54829. AID 588621. 0.25% of 360,000 active. inhibition, % at 20 µM. recombinant STEP, OMFP fluorogenic substrate, fluorescence;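 active means inhibition at 20 µM, scaled per plate between control wells, above about 37%, limit read from the data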;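 further: 0% = DMSO with enzyme and substrate and 100% = substrate only without enzyme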
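Measure: Control-normalized % inhibition with plate pattern correction | Test system: STEP phosphatase, cell-free reaction | Medium: pH 6.0 Bis-Tris with DTT and Tween 20 | Technique: Fluorescence, 480/540 nm | Times: Reaction 20 min, ambient temperature | Doses: Single compound dose of 20 µM, 1% DMSO final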
DNMT1 inh: blocks human DNA methyltransferase DNMT1; P26358; DNMT1 molecular beacon, Hinp1I cleavage, fluorescence; inhibition (reported as % activation of signal), % at 10 µM; 0.83% of 360,000 active; in the data active means inhibition above about 50%
NadD block: NadD (S. aureus) enzyme inhibition | purified NadD enzyme, colorimetric absorbance read-out | inhibition, % at 20 µM | 0.78% of 360,000 active; in the data active means inhibition above about 26%
LMPTP inh: LMPTP (human) inhibition. 0.22% of 360,000 active. inhibition, % at 20 µM. recombinant LMPTP-A, OMFP fluorogenic substrate, fluorescence intensity;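 active means compounds that cut the enzyme signal by at least half of the control window in the single-dose screen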;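 further: plate controls were DMSO wells with enzyme plus substrate for no effect and substrate without enzyme for full effect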
Target sequence (P24666 whole entry, looked up): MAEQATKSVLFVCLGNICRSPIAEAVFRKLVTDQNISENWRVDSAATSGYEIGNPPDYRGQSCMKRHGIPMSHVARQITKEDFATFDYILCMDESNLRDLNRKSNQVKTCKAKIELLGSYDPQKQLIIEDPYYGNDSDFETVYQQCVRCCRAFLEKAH
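Assay system: LMPTP-A, protein tyrosine phosphatase of low molecular weight / Medium: pH 6.0 Bis-Tris buffer with DTT and Triton X-100 / Schedule: 50 min enzyme reaction at room temperature, protected from light / Measured by: endpoint fluorescence intensity from OMFP dephosphorylation / Read-out basis: % inhibition relative to no-enzyme and uninhibited control wells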
NadD conf: confirmation of Staphylococcus aureus NadD inhibitors. purified S. aureus NadD, colorimetric enzyme assay. AID 624309. inhibition, % at 20 µM. shares compounds with NadD block. 13% of 2,000 active; in the data active means inhibition mostly above about 42%, no sharp cut-off; inactive means mostly below about 42%
An asterisk follows results filed as active; x = not tested or not shown. The list is not random: actives were taken first. Their share in the collection is about 2.3%.

SMILES	SUMO1 PPI mod	Scp-1 inhibitor	STEP block	DNMT1 inh	NadD block	LMPTP inh	NadD conf
O=C(Nc1ccc(S(=O)(=O)Nc2nccs2)cc1)c1ccncc1	-4.0	x	-3.3	2.7	4.2	-1.0	x
CC(NC(=O)CN1CCCC1)c1ccccc1 (configuration not stated)	4.3	-3.0	0.7	3.0	-6.8	-2.9	x
COc1cccc(CNC(=O)[C@@H]2CCCN2C(=O)[C@H]2CCCCN2C(=O)c2ccccc2)c1	-2.3	x	x	x	-0.3	-1.8	x
COc1ccc(O)c(CNc2ccccc2F)c1	-0.4	-5.7	0.1	0.9	0.2	-0.7	x
CCC(C)c1ccc(C2C3=C(Nc4nc(N)[nH]c(=O)c42)c2ccccc2C3=O)cc1 (configuration not stated)	-0.1	9.1	5.6	16.7	37.1*	2.9	11.1
O=C(CCCN1C(=O)/C(=C\c2cccs2)SC1=S)Nc1cccc(C(=O)O)c1	-0.5	-3.4	0.7	1.4	13.2	0.2	x
O=C(Nc1cccc(-c2csc(Nc3ccc(Cl)cc3)n2)c1)c1ccccc1	-3.1	3.5	-2.7	-32.3	3.0	9.7	x
CCc1ccc2nc(NC(=O)C3CCN(c4ncnc5sc(C)c(C)c45)CC3)sc2c1	-6.2	9.8	-2.2	-10.4	33.4*	3.5	1.5
COc1ccc(/C=N/NC(=O)Cc2csc(Nc3cccc(C(F)(F)F)c3)n2)c(OC)c1	-1.4	9.8	0.6	-18.2	33.0*	3.5	45.4
O=C(Nc1nc(-c2ccccn2)cs1)c1ccc(-c2ccccc2F)o1	-2.5	-5.7	1.9	-32.8	39.7*	5.4	17.7
O=C(O)C1CC(c2ccccc2)=NO1 (configuration not stated)	-2.3	-2.7	-2.4	3.7	5.2	-1.4	x
O=C(COc1ccc(Cl)cc1Cl)NCc1ccco1	-1.8	4.1	-2.7	-1.5	2.6	-1.7	x
O=C1CSC(=S)N1	-0.4	-8.8	-2.7	0.1	0.6	-0.9	x
Cc1ccc(-c2nnn(CC(=O)Nc3ccc(S(=O)(=O)N4CCC(C)CC4)cc3)n2)cc1	-1.4	-10.8	1.9	48.4	11.4	0.5	x
O=C(Nc1ccccc1)c1nc[nH]c1C(=O)NCCN(CCNC(=O)c1[nH]cnc1C(=O)Nc1ccccc1)CCNC(=O)c1[nH]cnc1C(=O)Nc1ccccc1	-5.1	-0.5	-4.2	-24.7	56.7*	-1.0	4.3
C/C(CCC12CC3CC(CC(C3)C1)C2)=N\NC(N)=S	2.2	6.0	9.9	-0.6	33.8*	0.5	43.7
COc1cccc(CNC(=O)CCC2CCCN(C(=O)C3=CC(=O)CC(C)(C)O3)C2)c1 (configuration not stated)	1.9	1.4	1.0	-69.7	-2.7	0.3	x
CCOC(=O)c1ccc(N=C2C(=S)N(c3ccc(C(=O)OCC)cc3)C(=N)N2/N=C/c2ccccc2)cc1	-14.7	14.3	0.6	-15.7	39.1*	1.0	13.2
COc1ccc(/C=C(\C#N)C(=O)NCc2ccccc2)cc1O	-26.2	1.6	-2.2	0.9	-1.8	-0.4	x
O=C(Nc1ccc(Cl)cc1)c1nc[nH]c1C(=O)NCCN(CCNC(=O)c1[nH]cnc1C(=O)Nc1ccc(Cl)cc1)CCNC(=O)c1[nH]cnc1C(=O)Nc1ccc(Cl)cc1	7.4	4.1	-2.3	-42.7	56.6*	1.2	2.9
CCOc1ccccc1NC(=O)CSC1=C(C#N)C(c2ccco2)C(C(=O)Nc2nc3ccccc3s2)=C(C)N1 (configuration not stated)	-7.4	-2.7	1.4	-1.0	41.9*	-1.1	28.7
Cc1ccc(S(=O)(=O)/N=C2\C=C(NS(=O)(=O)c3ccccc3)C(=O)c3ccccc32)cc1	10.1	-15.2	-3.9	3.7	13.3	2.3	x
CC1=NN(c2ccc(C)c(C)c2)C(=O)C1C(c1cccc(O)c1)C1C(=O)N(c2ccc(C)c(C)c2)N=C1C (configuration not stated)	11.1	5.7	2.3	-20.1	37.0*	6.2	61.2*
O=C(COc1ccc(/C=N/NC(=O)c2ccccc2O)cc1)Nc1ccc([N+](=O)[O-])cc1	0.3	-4.9	6.4	6.7	39.5*	36.5	-1.8
COc1ccc(C2=C(C=Nc3c(C)n(C)n(-c4ccccc4)c3=O)C(c3ccccc3C)c3ccccc3O2)cc1OC (configuration not stated)	0.0	6.0	-3.4	-2.1	34.4*	6.9	11.5
SMILES	SUMO1 PPI mod	Scp-1 inhibitor	STEP block	DNMT1 inh	NadD block	LMPTP inh	NadD conf
Cc1onc(-c2c(Cl)cccc2Cl)c1C(=O)NC(=S)Nc1sc2c(c1C(N)=O)CCC(C)C2 (configuration not stated)	-1.1	0.3	-2.4	26.4	31.2*	-0.5	3.0
Cc1cccc(C)c1NC(=O)C1(C)CSCC(=O)N1Cc1cccs1 (configuration not stated)	2.1	x	x	x	x	-0.7	x
Oc1[nH]c(N=C2N=c3ccccc3=N2)c2ccccc12	-20.1	-9.1	0.4	-0.8	-4.9	-0.7	x
COCCNc1nc(-c2cc(C)n(CCc3ccc(OC)cc3)c2C)cs1	-0.5	6.4	1.1	34.7	36.3*	7.0	20.6
COc1ccc(-n2c3c(cc(C#N)c2=O)C(=O)CCC3)cc1	-1.6	-0.7	-3.1	0.8	-0.9	-0.2	x
C#CCOCCOCCOCCNc1nc(N2CCOCC2)nc(N2CCN(C(=O)CCCCCCCCCCNC(=O)[C@H]([C@@H](C)CC)n3cc(CCCCN=C(N)N)nn3)CC2)n1	-40.2	12.4	0.6	8.7	11.3	1.5	x
Cc1cc2nc(-c3ccco3)c(Cc3cccc(Cl)c3)n2c(C)c1Br	25.7	x	x	x	60.8*	11.7	21.4
COc1ccccc1/C=C/C1=NC(=C\C=C/c2ccccc2)/C(=O)O1	0.8	12.7	1.0	42.1	19.4	0.9	x
CCCCCn1c(N)c(-c2nc3ccccc3s2)c2c([N+](=O)[O-])nn(C)c(=O)c21	-1.7	-1.7	-1.9	0.4	0.2	5.0	x
CCOc1ccc(/C=N/NC(=O)Cc2csc(Nc3cccc(C(F)(F)F)c3)n2)c(OCC)c1	-2.2	0.5	0.5	-12.3	8.7	2.0	x
O=C(N/N=C\c1ccc(-c2ccccc2[N+](=O)[O-])o1)C1COc2cc3ccccc3cc2O1 (configuration not stated)	15.7	-10.1	4.4	-41.4	42.0*	2.5	46.5
CCc1ccc(C(=O)COC(=O)c2cccc(N3C(=O)c4c(C)nc5ccccc5c4C3=O)c2)cc1	-11.4	14.4	5.7	-2.0	36.3*	0.4	2.7
O=C(c1nn2c(C(F)(F)F)cc(-c3ccco3)nc2c1Br)N1CCCc2ccccc21	-0.4	-17.1	-3.8	0.5	30.7*	3.9	4.6
